Assay results from different studies.
Compare with care: the assays were run in different laboratories.
Target: 3-phosphoinositide-dependent protein kinase 1 (PDPK1, Homo sapiens, UniProt O15530)
Sequence (O15530 1-556, as in one of the studies): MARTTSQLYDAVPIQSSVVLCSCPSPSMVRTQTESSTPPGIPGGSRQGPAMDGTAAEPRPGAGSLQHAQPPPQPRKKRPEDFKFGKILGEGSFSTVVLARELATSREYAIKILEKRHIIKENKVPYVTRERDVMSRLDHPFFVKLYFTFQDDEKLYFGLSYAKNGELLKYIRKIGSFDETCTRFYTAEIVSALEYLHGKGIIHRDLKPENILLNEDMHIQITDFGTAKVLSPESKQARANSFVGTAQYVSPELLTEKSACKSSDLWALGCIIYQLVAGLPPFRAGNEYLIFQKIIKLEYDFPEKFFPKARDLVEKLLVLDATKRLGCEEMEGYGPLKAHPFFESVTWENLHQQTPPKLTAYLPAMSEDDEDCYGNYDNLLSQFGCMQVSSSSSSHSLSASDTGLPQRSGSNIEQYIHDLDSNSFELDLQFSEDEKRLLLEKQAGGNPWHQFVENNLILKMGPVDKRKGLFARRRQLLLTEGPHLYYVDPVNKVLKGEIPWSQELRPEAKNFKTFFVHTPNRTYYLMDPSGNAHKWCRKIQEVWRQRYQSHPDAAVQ

For `CN(c1nccc(-c2cnn3ncccc23)n1)C1CC1`, the remaining binding was 100% (binding; 1 µM).
The remaining binding of `CN(C)C(=O)Cn1cc(-c2nc([C@@](C)(c3ccc(-c4cnc(N)nc4)cc3)C3CC3)no2)cn1` is reported as 99% (cell-free assay, competition with immobilised ligand; 1 µM).
The remaining binding of `Cc1c(-c2ccccc2)oc2c(C(=O)OCCN3CCCCC3)cccc2c1=O` is reported as 100% (cell-free assay, competition with immobilised ligand; 0.1 µM).
The remaining binding of `CCN1CCN(Cc2ccc(C(=O)Nc3ccc(C)c(Oc4ccc5c(c4)CC(=O)N5)c3)cc2C(F)(F)F)CC1` is reported as 100% (binding, competition with immobilised ligand; 1 µM).
`COc1ncc2cc3ccccc3nc2c1C#N` has a remaining binding of 88% (cell-free assay, competition with immobilised ligand; 5 µM).
`c1cnn2ncc(-c3ccnc(N4CCC45COC5)n3)c2c1` has a remaining binding of 98% (binding; 1 µM).
`CN1CC[C@H](c2c(O)cc(O)c3c(=O)cc(-c4ccccc4Cl)oc23)[C@H](O)C1` gave a remaining binding of 100% (cell-free assay, competition with immobilised ligand; 10 µM).
With `CN(C)c1ncc(F)c(-c2cnn3ncccc23)n1` the remaining binding was 99% (binding; 1 µM).
`Cc1c(C(=O)O)cc(-c2ccc(C3CCNCC3)cc2)c2ccc(-c3ccc(C(F)(F)F)cc3)cc12` has a remaining binding of 100% (binding, competition with immobilised ligand; 1 µM).
The remaining binding of `O=C(c1ccc(Nc2nccc(-c3cc4ccccc4s3)n2)cc1)N1CCC(N2CCCC2)CC1` is reported as 100% (binding, competition with immobilised ligand; 1 µM).
`COc1ccc2cc(OCC3(C(=O)O)CN(C(=O)c4ccc(F)cc4)C3)ccc2c1` has a remaining binding of 100% (cell-free assay, competition with immobilised ligand; 1 µM).
For `CS(=O)(=O)CCNCc1ccc(-c2ccc3ncnc(Nc4ccc(OCc5cccc(F)c5)c(Cl)c4)c3c2)o1`, the remaining binding was 100% (cell-free assay, competition with immobilised ligand; 10 µM).
The remaining binding of `COc1ccc2c(c1)O[C@H](c1ccc(OC)c(OC)c1)C[C@@H]2NC(=O)C1(c2ccc3c(c2)OC(F)(F)O3)CC1` is reported as 100% (cell-free assay, competition with immobilised ligand; 1 µM).
`N[C@@H]1CCN(c2nccc(-c3cnn4ncccc34)n2)C1` has a remaining binding of 96% (binding; 1 µM).
For `O=C(NC[C@@H]1[C@H]2CN(C(=O)OCc3cc(C(F)(F)F)cc(C(F)(F)F)c3)C[C@@H]12)c1ccc2[nH]nnc2c1`, the remaining binding was 96% (cell-free assay, competition with immobilised ligand; 1 µM).
The remaining binding of `C=CC(=O)N1CCC(C(=O)NCC(=O)N2CCN(c3nc(-c4cnc(N)nc4C(F)F)nc(N4CCOCC4)n3)CC2)CC1` is reported as 93% (binding, competition with immobilised ligand; 1 µM).
For `C[C@@H]1CN(c2ccc3ncc(-c4ccc5[nH]nc(C6CC6)c5c4)n3n2)C[C@H](C)O1`, the remaining binding was 100% (binding, competition with immobilised ligand; 50 nM).
`Cc1ccc(NC(=O)c2ccc(CN3CCN(C)CC3)cc2)cc1Nc1nccc(-c2cccnc2)n1` gave a remaining binding of 100% (cell-free assay, competition with immobilised ligand; 0.1 µM).
`COc1ccnn2ncc(-c3ccnc(N(C)C)n3)c12` has a remaining binding of 100% (binding; 1 µM).
`Cc1nc(Nc2ncc(C(=O)Nc3c(C)cccc3Cl)s2)cc(N2CCN(CCO)CC2)n1` has a remaining binding of 100% (cell-free assay, competition with immobilised ligand; 10 µM).
The remaining binding of `O=C(NCC1CCOCC1)c1n[nH]cc1NC(=O)c1c(F)cccc1F` is reported as 100% (binding, competition with immobilised ligand; 1 µM).
`CS(=O)(=O)NCC[C@H](NC(=O)c1cncc2c1cnn2-c1ccc(F)cc1)c1ccnc(S(C)(=O)=O)c1` has a remaining binding of 100% (cell-free assay, competition with immobilised ligand; 1 µM).
With `C[C@@H]1CCN(c2nccc(-c3cnn4ncccc34)n2)C1` the remaining binding was 89% (binding; 1 µM).
With `COc1cnc(Nc2cccc(S(N)(=O)=O)c2)nc1N1CCN(c2ccccc2)CC1` the remaining binding was 100% (binding, competition with immobilised ligand; 1 µM).
`CCN(CC)Cc1cc(Nc2ccnc3cc(Cl)ccc23)ccc1O` gave a remaining binding of 93% (cell-free assay, competition with immobilised ligand; 10 µM).
The remaining binding of `c1cncc(-c2cccc(Nc3nccc(NC4CCCCC4)n3)c2)c1` is reported as 100% (binding, competition with immobilised ligand; 10 µM).
With `Cc1nc(Cc2cccc(C(F)(F)F)c2)sc1-c1ccc(C(N)=O)nc1` the remaining binding was 82% (cell-free assay, competition with immobilised ligand; 1 µM).
With `CCN(CC)CCNC(=O)c1c(C)[nH]c(/C=C2\C(=O)Nc3ccc(F)cc32)c1C` the remaining binding was 100% (cell-free assay, competition with immobilised ligand; 0.1 µM).
The remaining binding of `C[C@H](c1ccc(F)cc1)N(Cc1cccc(C(=O)O)c1)C(=O)c1cnc2ccccc2c1` is reported as 100% (cell-free assay, competition with immobilised ligand; 1 µM).
For `FC(F)(F)Oc1cccc(-c2cnc3ccc(-c4ccncc4)nn23)c1`, the remaining binding was 90% (cell-free assay, competition with immobilised ligand; 5 µM).
With `O=C(c1ccc(Nc2ncc(Cl)c(-c3ccc(Cl)s3)n2)cc1)N1CCC(N2CCCC2)CC1` the remaining binding was 82% (binding, competition with immobilised ligand; 1 µM).
`COc1cnc(Nc2cccc(S(N)(=O)=O)c2)nc1N1CCN(c2ccccc2)C(=O)C1` gave a remaining binding of 100% (binding, competition with immobilised ligand; 1 µM).
The remaining binding of `CNC(=O)c1cc(Oc2ccc(NC(=O)Nc3ccc(Cl)c(C(F)(F)F)c3)cc2)ccn1` is reported as 85% (cell-free assay, competition with immobilised ligand; 10 µM).
For `O=C(c1ccc(Nc2ncc(Cl)c(-c3cc4ccccc4s3)n2)cc1)N1CCC(N2CCCC2)CC1`, the remaining binding was 78% (binding, competition with immobilised ligand; 1 µM).
